This is an account of results in ChEMBL document CHEMBL3860028, “Bioactive Phenanthrene and Bibenzyl Derivatives from the Stems of Dendrobium nobile” (J Nat Prod, 2016).

Values after ≈ are worked out from the molar mass of the structure shown.

Assay [1] in a line: Cytotoxicity against human A549 cells assessed as decrease in cell viability after 6 days by MTT assay. It is filed as functional, cell-based. The following applies: A549, 144 h. The method in brief:
(§1)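 Cell lines from College of Pharmacy, Hebei University, grown in DMEM with 5% fetal bovine serum at 37 °C under 5% CO2. Viability read by MTT method, IC50 values derived. Epirubicin served as positive control.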
On the technique in general: Tetrazolium assays rely on reduction of a dye to a coloured formazan, in cell work by metabolically active cells.

Assay [2] can be described thus: Antifungal activity against Exserohilum turcicum after 4 to 14 days by serial dilution method. In kind it is functional. The settings on record: Setosphaeria turcica. The method in brief: (§2)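 Fungal strains kept on potato dextrose agar. Antifungal activity tested following NCCLS recommendations, with MIC values as the read-out. Prochloraz served as positive control.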

For the next assay, the system named is Alternaria citri. Description: Antifungal activity against Alternaria citri after 4 to 14 days by serial dilution method. It is filed as functional. The method in brief: (§3)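 Fungus maintained on potato dextrose agar. Antifungal activity determined as MIC following NCCLS (National […] for Clinical Laboratory Standards) recommendations, with prochloraz as the reference antifungal.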

The nature of assay [3]: Antifungal activity against Phytophthora parasitica var. nicotianae after 4 to 14 days by serial dilution method. In kind it is functional. The method in brief: as §2
Assay [4] is described as follows: Cytotoxicity against human HeLa cells assessed as decrease in cell viability after 6 days by MTT assay. It is filed as functional, cell-based. The settings on record: 144 h. The method in brief:
as §1

The nature of assay [5]: Antifungal activity against Diaporthe medusaea nitschke after 4 to 14 days by serial dilution method. In kind it is functional. The following applies: Diaporthe rudis. The method in brief:
as §2

Assay [6] can be described thus: Antifungal activity against Ceratocystis paradoxa moreau after 4 to 14 days by serial dilution method. The settings on record: Thielaviopsis. In kind it is functional. The method in brief:
as §2

Assay [7] in a line: Antifungal activity against Pestallozzia theae after 4 to 14 days by serial dilution method. In kind it is functional. The method in brief: as §2
The nature of assay [8]: Cytotoxicity against human MCF7 cells assessed as decrease in cell viability after 6 days by MTT assay. In kind it is functional, cell-based. The following applies: MCF7, 144 h. The method in brief: as §1
Assay [9] in a line: Antifungal activity against Bipolaris oryzae after 4 to 14 days by serial dilution method. In kind it is functional. The method in brief:
as §3

In another assay the test system is Alternaria brassicicola. Description: Antifungal activity against Alternaria brassicicola after 4 to 14 days by serial dilution method. It is filed as functional. The method in brief:
as §2

A further assay concerns Colletotrichum truncatum. The experiment in a line: Antifungal activity against Colletotrichum capsici after 4 to 14 days by serial dilution method. In kind it is functional. The method in brief:
as §2

Regarding `COc1c(O)cc2c(c1OC)-c1ccc(O)cc1CC2` [ERIANTHRIDIN], the 50% inhibitory concentration (IC50) in assay [1], in [4] and in assay [8] was more than 10 µM in each case. Also, the minimum inhibitory concentration (MIC) (in assay [2]; against Alternaria citri; in assay [3]; in [5]; in assay [6]; in assay [7]) was more than 400 µM throughout. The minimal inhibitory concentration (MIC) (in [9]; against Alternaria brassicicola; against Colletotrichum truncatum) was more than 400 µM in each case.
For the compound `Oc1cccc(CCc2cc(O)cc(O)c2)c1`, the IC50 in assay [1], in assay [4] and in assay [8] was more than 10 µM throughout. Besides, the MIC was found to be 109 µM (≈ 25 µg/mL) in [2]; 109 µM (≈ 25 µg/mL) in the assay on Alternaria citri; 218 µM (≈ 50.1 µg/mL) in assay [3]; 217 µM (≈ 50.1 µg/mL) in assay [5]; 109 µM (≈ 25 µg/mL) in assay [6]; 217 µM (≈ 50.1 µg/mL) in assay [7]. The MIC in assay [9] was 109 µM (≈ 25 µg/mL); in the assay with Alternaria brassicicola, more than 400 µM; in the assay with Colletotrichum truncatum, 109 µM (≈ 25 µg/mL).
`COc1cc(OC)c2c(cc(O)c3cccc(O)c32)c1-c1ccc(O)c2c1ccc1cc(O)cc(OC)c12`: the IC50 in assay [1], in assay [4] and in [8] was more than 10 µM each time. The MIC (in assay [2]; in the assay with Alternaria citri; in assay [3]; in assay [5]; in assay [6]; in assay [7]) was more than 400 µM in each case. Also, the MIC (in [9]; in the assay with Alternaria brassicicola; in the assay on Colletotrichum truncatum) was more than 400 µM in each case.
As for `COC1=CC(=O)C[C@H]2CC(=O)c3cccc(O)c3[C@@]12O`, the IC50 in assay [1], in assay [4] and in assay [8] was more than 10 µM each time. Moreover, the MIC (in assay [2]; against Alternaria citri; in assay [3]; in [5]; in [6]; in assay [7]) was more than 400 µM throughout. The MIC (in assay [9]; against Alternaria brassicicola; against Colletotrichum truncatum) was more than 400 µM each time.
As for `COC1=CC(=O)C[C@@]2(CCc3cccc(O)c32)C1=O`, the IC50 in assay [1] came to 9.9 µM; in assay [4], 9.8 µM; in assay [8] it was 9.4 µM. The MIC (in [2]; against Alternaria citri; in assay [3]; in [5]; in [6]; in assay [7]) was more than 400 µM in each case. Further, the MIC (in [9]; in the assay with Alternaria brassicicola; against Colletotrichum truncatum) was more than 400 µM in each case.
For the compound `COc1cc(O)c2c(c1)CCc1cc(O)c(-c3cc4cccc(O)c4c4c(OC)cc(O)cc34)cc1-2`, the IC50 in [1], in [4] and in [8] was more than 10 µM in each case. In addition, the minimal inhibitory concentration (MIC) (in [2]; with Alternaria citri; in assay [3]; in assay [5]; in assay [6]; in [7]) was more than 400 µM throughout. In addition, the MIC (in assay [9]; in the assay on Alternaria brassicicola; in the assay with Colletotrichum truncatum) was more than 400 µM throughout.
`COc1cc(O)cc(CCc2ccccc2)c1`: the IC50 in assay [1], in assay [4] and in assay [8] was more than 10 µM in each case. Moreover, the MIC in assay [2] amounted to 110 µM (≈ 25 µg/mL); in the assay with Alternaria citri, 110 µM (≈ 25 µg/mL); in assay [3], 219 µM (≈ 50.1 µg/mL); in [5], 219 µM (≈ 50.1 µg/mL); in [6] it was 110 µM (≈ 25 µg/mL); in assay [7], 219 µM (≈ 50.1 µg/mL). In addition, the figures for the MIC (in assay [9]; in the assay on Alternaria brassicicola; in the assay with Colletotrichum truncatum) were 110 µM (≈ 25 µg/mL), more than 400 µM and 110 µM (≈ 25 µg/mL), respectively.

By IC50 is commonly meant the concentration needed to halve the response being measured. By MIC is commonly meant the smallest concentration in the dilution series that meets the test's criterion for growth inhibition. A lower MIC goes with a more susceptible organism.
